Assay results as given in ChEMBL document CHEMBL3588770, “Novel spirohydantoin derivative as a potent multireceptor-active antipsychotic and antidepressant agent” (Bioorg Med Chem, 2015).
Activity calls are given as the source filed them. The rule behind the calls is not given here.

Columns and labels:
[1] = target: 5-hydroxytryptamine receptor 7 (Rattus norvegicus, UniProt P32305); assay: Displacement of [3H]-5-CT from 5-HT7 receptor in rat hypothalamic membrane by liquid scintillation analysis; format: cell membranes
Procedure, shortened: (§1)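 Native rat membranes were used: hippocampus with [3H]-8-OH-DPAT (170 Ci/mmol) and 5-HT for non-specific binding; cortex with [3H]-ketanserin (88.0 Ci/mmol) and methysergide; hypothalamus with [3H]-5-CT (34.5 Ci/mmol) and 5-HT. Compounds were tested in triplicate at 7–8 concentrations (10⁻¹¹–10⁻⁴ M). Read-out was liquid scintillation counting. Ki came from nonlinear regression with Cheng-Prusoff, as the mean of at least two experiments.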

[2] = target: 5-hydroxytryptamine receptor 2A (Rattus norvegicus, UniProt P14842); assay: Displacement of [3H]ketanserin from 5-HT2A receptor in rat cortical membrane by liquid scintillation analysis; format: cell membranes; procedure, shortened: as §1
[3] = target: T1, 5-hydroxytryptamine receptor 1A (Rattus norvegicus, UniProt P19327); assay: Displacement of [3H]-8-OH-DPAT from 5-HT1A receptor in rat hippocampal membrane by liquid scintillation analysis; format: cell membranes, Hippocampus; procedure, shortened: as §1
T1 sequence (P19327 whole entry): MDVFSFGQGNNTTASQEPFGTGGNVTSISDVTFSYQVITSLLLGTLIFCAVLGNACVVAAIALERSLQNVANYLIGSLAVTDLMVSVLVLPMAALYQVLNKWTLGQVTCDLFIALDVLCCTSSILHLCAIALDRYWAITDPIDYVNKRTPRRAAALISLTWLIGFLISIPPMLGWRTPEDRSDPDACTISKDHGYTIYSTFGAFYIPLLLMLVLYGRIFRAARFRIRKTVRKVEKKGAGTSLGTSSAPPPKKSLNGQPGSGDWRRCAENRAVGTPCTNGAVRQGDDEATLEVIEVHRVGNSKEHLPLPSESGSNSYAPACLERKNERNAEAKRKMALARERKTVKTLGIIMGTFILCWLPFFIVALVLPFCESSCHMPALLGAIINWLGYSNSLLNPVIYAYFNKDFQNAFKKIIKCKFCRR

[4] = target: D(2) dopamine receptor (Rattus norvegicus, UniProt P61169); assay: Displacement of [3H]spiperone from D2 receptor in rat striatum by liquid scintillation counting analysis
Procedure, shortened: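 Rat striatal membranes with [3H]-spiperone. Compounds were tested in triplicate at 7–8 concentrations (10⁻¹¹–10⁻⁴). Ki values were calculated.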

[5] = test system: Mus musculus; assay: Toxicity in ip dosed CD-1 mouse assessed as minimum dose required for induction of catalepsy by bar test; format: organism-based; details: in vivo
Procedure, shortened: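 Male CD-1 mice, 10 per group, given compound i.p. (1% Tween 80 suspension). Forelimbs were placed on a horizontal rod 4 cm high at 30, 60 and 120 min. Catalepsy was scored up to 3 (≥60 s on bar). Minimum cataleptogenic dose is the lowest dose giving a mean score ≥1 at any of those times.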

[6] = test system: Mus musculus; assay: Toxicity in ip dosed spontaneous locomotor activity CD-1 mouse model assessed as dose required to cause sedation; format: organism-based; details: in vivo
Procedure, shortened: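 CD-1 mice, 8-10 per dose, with compound given i.p. in 1% Tween 80 suspension 60 min before testing. After 30 min habituation in individual cages, ambulation (channel crossings) was counted over 1 h, recorded every 5 min. Mean ± SEM, one-way ANOVA with Bonferroni test.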

[7] = test system: Mus musculus; assay: Antianxiety-like activity in Swiss albino mouse assessed as number of punished crossings at 0.06 to 0.5 mg/kg, ip by four-plate test; format: functional, organism-based
Procedure, shortened: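 Four-plate test in male Swiss albino mice, 8-10 per dose, dosed i.p. in Tween 80 vehicle. After 15-s habituation, a 0.8 mA, 0.5 s foot shock was given at each plate crossing, with a 3 s shock-free interval. Punished crossings were counted over a 1-min session.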

[8] = test system: Mus musculus; assay: Anti-depressant like activity in Swiss albino mouse assessed as shortening of immobility time at 0.01 to 0.1 mg/kg, ip by forced swim test; format: functional, organism-based
[9] = test system: Mus musculus; assay: Antipsychotic activity in ip dosed CD-1 mouse assessed as inhibition of D-amphetamine-induced hyperlocomotor activity; format: functional, organism-based
Procedure, shortened: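 Male CD-1 mice, 8-10 per dose. d-Amphetamine was given s.c. 30 min pretest; test compound i.p. 60 min pretest in 1% Tween 80. After 30 min habituation in the activity monitor, ambulation crossings were counted for 1 h, recorded every 5 min.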

D(2) dopamine receptor, sequence (P61169 whole entry): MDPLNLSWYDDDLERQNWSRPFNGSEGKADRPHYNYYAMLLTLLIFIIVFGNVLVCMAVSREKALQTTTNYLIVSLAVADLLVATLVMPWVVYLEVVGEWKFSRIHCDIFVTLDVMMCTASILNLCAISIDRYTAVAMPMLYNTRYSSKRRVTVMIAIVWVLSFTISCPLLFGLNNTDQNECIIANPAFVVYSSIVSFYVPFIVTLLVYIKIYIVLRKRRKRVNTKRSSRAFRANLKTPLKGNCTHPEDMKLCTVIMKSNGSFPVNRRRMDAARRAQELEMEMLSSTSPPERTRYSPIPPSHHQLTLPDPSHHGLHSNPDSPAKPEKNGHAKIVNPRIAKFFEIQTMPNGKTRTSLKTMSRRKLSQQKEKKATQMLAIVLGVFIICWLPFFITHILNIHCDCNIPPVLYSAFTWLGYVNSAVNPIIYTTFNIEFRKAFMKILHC
5-hydroxytryptamine receptor 7, sequence (P32305 whole entry): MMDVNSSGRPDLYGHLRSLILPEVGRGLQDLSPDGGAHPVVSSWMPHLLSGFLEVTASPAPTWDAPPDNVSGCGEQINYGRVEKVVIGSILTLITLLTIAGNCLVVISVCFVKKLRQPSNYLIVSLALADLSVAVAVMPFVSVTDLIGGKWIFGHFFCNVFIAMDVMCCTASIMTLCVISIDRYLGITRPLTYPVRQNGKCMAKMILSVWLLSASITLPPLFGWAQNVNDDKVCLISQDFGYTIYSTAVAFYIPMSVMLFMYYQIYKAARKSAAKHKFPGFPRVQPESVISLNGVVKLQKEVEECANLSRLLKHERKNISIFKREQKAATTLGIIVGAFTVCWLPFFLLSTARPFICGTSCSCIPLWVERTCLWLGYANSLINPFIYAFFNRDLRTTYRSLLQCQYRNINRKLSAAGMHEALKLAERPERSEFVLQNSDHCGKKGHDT
5-hydroxytryptamine receptor 2A, sequence (P14842 whole entry): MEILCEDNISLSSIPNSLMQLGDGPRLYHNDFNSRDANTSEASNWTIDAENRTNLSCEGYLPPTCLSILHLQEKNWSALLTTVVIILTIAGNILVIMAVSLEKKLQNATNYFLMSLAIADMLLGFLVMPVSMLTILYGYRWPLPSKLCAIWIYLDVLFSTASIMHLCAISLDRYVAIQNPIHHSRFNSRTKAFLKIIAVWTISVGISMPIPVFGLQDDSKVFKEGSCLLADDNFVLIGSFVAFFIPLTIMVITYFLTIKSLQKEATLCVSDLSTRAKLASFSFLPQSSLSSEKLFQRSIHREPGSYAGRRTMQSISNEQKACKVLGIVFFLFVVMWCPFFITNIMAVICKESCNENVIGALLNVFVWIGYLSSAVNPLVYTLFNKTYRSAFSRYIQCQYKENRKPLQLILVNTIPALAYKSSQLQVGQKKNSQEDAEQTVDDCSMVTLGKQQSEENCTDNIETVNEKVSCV

Row | SMILES | Ki [1] | Ki [2] | Ki [3] | Ki [4] | Activity [5] | Activity [6] | Activity [7] | inhibition [8] | inhibition [9]
1 | O=C1CCc2ccc(OCCCCN3CCN(c4cccc(Cl)c4Cl)CC3)cc2N1 [ARIPIPRAZOLE] |  |  |  |  | 1 mg/kg | 1 mg/kg | inactive | inactive | Dose-dependent effect
2 | O=C1NC2(CCc3ccccc32)C(=O)N1CCCCN1CCN(c2cccc(C(F)(F)F)c2)CC1 (centres undefined) | 67 nM | 87 nM | 6 nM | 412 nM |  |  |  |  | 
3 | O=C1NC2(CCCc3ccccc32)C(=O)N1CCCCN1CCN(c2cccc(C(F)(F)F)c2)CC1 (centres undefined) | 117 nM | 157 nM | 5.3 nM | 608 nM |  |  |  |  | 
4 | O=C1NC2(CCCCC2c2ccccc2)C(=O)N1CCCCN1CCN(c2cccc(Cl)c2)CC1 (centres undefined) | 43 nM | 171 nM | 113 nM |  |  |  |  |  | 
5 | COc1ccccc1N1CCN(CCCCN2C(=O)NC3(CCC(c4ccccc4)CC3)C2=O)CC1 (centres undefined) | 130 nM | 75 nM | 3 nM | 79 nM |  |  |  |  | 

The remaining molecules from weak to strong by Ki [1], led by results:

Row | Ki [1] | Ki [2] | Ki [3] | Ki [4] | SMILES | Activity [5] | Activity [6] | Activity [7] | inhibition [8] | inhibition [9]
6 | 1500 nM | 414 nM | 306 nM |  | O=C1NC2(CCCCC2c2ccccc2)C(=O)N1CCCCN1CCN(c2ccccc2)CC1 (centres undefined) |  |  |  |  | 
7 | 768 nM | 38 nM | 30 nM | > 10000 nM | O=C1NC2(CCC(c3ccccc3)CC2)C(=O)N1CCCCN1CCN(c2cccc(Cl)c2)CC1 (centres undefined) |  |  |  |  | 
8 | 515 nM | 48 nM | 35 nM |  | O=C1NC2(CCC(c3ccccc3)CC2)C(=O)N1CCCCN1CCN(c2ccccc2)CC1 (centres undefined) |  |  |  |  | 
9 | 379 nM | 122 nM | 22 nM | > 10000 nM | O=C1NC2(CCC(c3ccccc3)CC2)C(=O)N1CCCCN1CCN(c2cccc(C(F)(F)F)c2)CC1 (centres undefined) |  |  |  |  | 
10 | 116 nM | 77 nM | 13 nM | 743 nM | O=C1NC2(CCCc3ccccc32)C(=O)N1CCCCN1CCN(c2ccccc2)CC1 (centres undefined) |  |  |  |  | 
11 | 93 nM | 111 nM | 75 nM |  | O=C1NC2(CCc3ccccc32)C(=O)N1CCCCN1CCN(c2ccccc2)CC1 (centres undefined) |  |  |  |  | 
12 | 63 nM | 498 nM | 42 nM |  | COc1ccccc1N1CCN(CCCCN2C(=O)NC3(CCCCC3c3ccccc3)C2=O)CC1 (centres undefined) |  |  |  |  | 
